From ChEMBL document CHEMBL3414548, “Luotonin-A based quinazolinones cause apoptosis and senescence via HDAC inhibition and activation of tumor suppressor proteins in HeLa cells” (Eur J Med Chem, 2015)
Active and inactive are the calls of the source. The rule behind the calls is not given here.

Legend:
[1] = test system: HeLa; experiment: Induction of senescence in human HeLa cells at 4 uM after 72 hrs by X-gal staining-based beta-galactosidase assay; format: functional, cell-based
Procedure, shortened: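 HeLa cells in chamber slides were treated at 4 μM for 72 h. They were fixed in 3% paraformaldehyde and then in methanol at 4 °C. Staining used X-gal in sodium phosphate buffer with ferro/ferricyanide, 1 mM MgCl₂ and citric acid for 24 h. Senescent cells were scored by microscopy as enlarged, flattened and blue.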

[2] = test system: HEK293; experiment: Selectivity index, ratio of IC50 for HEK cells to IC50 for human MCF7 cells; format: functional
Procedure, shortened: (§1)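 Selectivity index is IC50 in normal HEK cells divided by IC50 in the cancer cell line.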

[3] = test system: HeLa; experiment: Cytotoxicity against human HeLa cells after 72 hrs by MTT assay; format: functional, cell-based
Procedure, shortened: (§2)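 Cells were seeded at 1×10⁴ per well and preincubated 18 h at 37 °C, 5% CO₂. They were then exposed to 1–256 μM for 72 h with DMSO ≤0.25%. MTT was added for 2 h and formazan was solubilized in extraction buffer before reading OD at 570 nm. IC50 is mean ± SD of three independent experiments. HEK is the normal-cell line; cancer lines were grown in DMEM with 10% serum.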

[4] = Cytotoxicity against HEK cells after 72 hrs by MTT assay; format: cell-based; details: Homo sapiens, HEK293, 72 h; procedure, shortened: as §2
[5] = test system: HeLa; experiment: Change in HDAC-7 mRNA expression in human HeLa cells at 4 uM after 48 hrs by RT-PCR analysis; format: functional, cell-based
Procedure, shortened: (§3)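 HeLa cells were treated at 4 μM for 48 h before RNA isolation. cDNA was amplified by RT-PCR with gene-specific primers, using GAPDH as loading control. Products were run on 1% agarose gel with ethidium bromide, and band intensity was quantified by densitometry.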

[6] = test system: MCF7; experiment: Cytotoxicity against human MCF7 cells after 72 hrs by MTT assay; format: functional, cell-based; details: MCF7, 72 h; procedure, shortened: as §2
[7] = test system: HeLa; experiment: Cell cycle arrest in human HeLa cells assessed as accumulation at G0 phase at 8 uM after 48 hrs by propidium iodide staining-based flow cytometric analysis (reference value: 3%); format: functional
[8] = test system: HeLa; experiment: Change in HDAC-6 mRNA expression in human HeLa cells at 4 uM after 48 hrs by RT-PCR analysis; format: functional, cell-based; procedure, shortened: as §3
[9] = test system: HeLa; experiment: Downregulation of EZH2 mRNA expression in human HeLa cells at 4 uM after 48 hrs by RT-PCR analysis; format: functional, cell-based; procedure, shortened: as §3
[10] = test system: HeLa; experiment: Cell cycle arrest in human HeLa cells assessed as accumulation at G2/M phase at 4 uM after 48 hrs by propidium iodide staining-based flow cytometric analysis (reference value: 19%)
[11] = test system: K562; experiment: Cytotoxicity against human K562 cells after 72 hrs by MTT assay; format: functional, cell-based; details: K562, 72 h; procedure, shortened: as §2
[12] = test system: HeLa; experiment: Cell cycle arrest in human HeLa cells assessed as accumulation at S phase at 8 uM after 48 hrs by propidium iodide staining-based flow cytometric analysis (reference value: 10%); format: functional
[13] = test system: HeLa; experiment: Upregulation of p21 mRNA expression in human HeLa cells at 4 uM after 48 hrs by RT-PCR analysis; format: functional, cell-based; procedure, shortened: as §3
[14] = target: Histone deacetylase (HDAC1 and HDAC2) (Homo sapiens, UniProt Q13547+Q92769); experiment: Inhibition of HDAC1/2 in human HeLa cells using color de lys as substrate after 30 mins by colorimetric analysis; format: cell-based
Procedure, shortened: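 HeLa cells were treated at 4 μM, with TSA as reference. Samples were then incubated 30 min with Color de Lys substrate and HDAC-1/2. Developer yields a yellow product, and absorbance was read at 405 nm.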

[15] = test system: HeLa; experiment: Upregulation of p53 mRNA expression in human HeLa cells at 4 uM after 48 hrs by RT-PCR analysis; format: functional, cell-based; procedure, shortened: as §3
[16] = test system: HeLa; experiment: Cell cycle arrest in human HeLa cells assessed as accumulation at G0/G1 phase at 4 uM after 48 hrs by propidium iodide staining-based flow cytometric analysis (reference value: 62%); format: functional
[17] = test system: HEK293; experiment: Selectivity index, ratio of IC50 for HEK cells to IC50 for human K562 cells; format: functional; procedure, shortened: as §1
[18] = test system: HeLa; experiment: Downregulation of HDAC-5 mRNA expression in human HeLa cells at 4 uM after 48 hrs by RT-PCR analysis; format: functional, cell-based; procedure, shortened: as §3
[19] = test system: HeLa; experiment: Downregulation of HDAC-2 mRNA expression in human HeLa cells at 4 uM after 48 hrs by RT-PCR analysis; format: functional, cell-based; procedure, shortened: as §3
[20] = test system: HeLa; experiment: Cell cycle arrest in human HeLa cells assessed as accumulation at G1 phase at 8 uM after 48 hrs by propidium iodide staining-based flow cytometric analysis (reference value: 68%); format: functional
[21] = test system: HeLa; experiment: Cell cycle arrest in human HeLa cells assessed as accumulation at G2/M phase at 4 uM after 48 hrs by propidium iodide staining-based flow cytometric analysis (reference value: 31%); format: functional
[22] = test system: HeLa; experiment: Induction of human p16 promoter activity transfected in human HeLa cells at 4 uM after 48 hrs by luciferase-based luminescence assay; format: cell-based
Procedure, shortened: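 A 1.4 kb human p16 promoter in pGL3-basic luciferase vector was co-transfected into HeLa with a β-gal plasmid. Cells were then treated at 4 μM for 48 h. Lysate luciferase luminescence was normalized to β-galactosidase as internal control.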

[23] = test system: HeLa; experiment: Downregulation of HDAC-1 mRNA expression in human HeLa cells at 4 uM after 48 hrs by RT-PCR analysis; format: functional, cell-based; procedure, shortened: as §3
[24] = test system: HeLa; experiment: Cell cycle arrest in human HeLa cells assessed as accumulation at S phase at 4 uM after 48 hrs by propidium iodide staining-based flow cytometric analysis (reference value: 7%); format: functional
[25] = test system: HeLa; experiment: Selectivity index, ratio of IC50 for HEK cells to IC50 for human HeLa cells; format: functional; procedure, shortened: as §1

Structure (SMILES)	Activity [1]	Ratio IC50 [2]	IC50 [3] [µM]	IC50 [4] [µM]	Activity [5]	IC50 [6] [µM]	Activity [7] [%]	Activity [8]	Activity [9]	Activity [10] [%]	IC50 [11] [µM]	Activity [12] [%]	Activity [13]	IC50 [14] [µM]	Activity [15]	Activity [16] [%]	Ratio IC50 [17]	Activity [18]	Activity [19]	Activity [20] [%]	further results
Cc1nc2ccccc2c(=O)n1-c1ccccc1Cn1cc(-c2ccccc2)nn1	Active	32	5.94	256	inactive	8	7	inactive	Active	15	20.2	6	Active	2.96	Active	76	12.69	Active	Active	72	Activity [21]: 18%; Activity [22]: Active; Activity [23]: Active; Activity [24]: 6%; Ratio IC50 [25]: 43.09
O=c1c2ccccc2nc2n1Cc1cc3ccccc3nc1-2 [LUOTONIN A]	Active	6.25	5.94	58	inactive	9.28	5	inactive	Active	17	28.8	5	Active	6.4	Active	75	2.01	Active	Active	72	Activity [21]: 20%; Activity [22]: Active; Activity [23]: Active; Activity [24]: 5%; Ratio IC50 [25]: 9.76
